The subject of the assay is HEp-2 viability, ATP luminescence. The assay is described as follows: HEp-2 cell cytotoxicity, dose response, cytotoxicity control for RSV inhibitor project, ATP luminescence, purified and synthesized compounds (AID 488976). In outline:
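System: HEp-2 cells without virus / Compound dosing: 8 twofold steps, 0.39–50 µM, 0.5% DMSO / Times: 6 days with compound at 37 °C / Detection: CellTiter-Glo luminescence / Benchmarks: cell-only wells without compound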

The source made the active and inactive calls.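 The calls were made as follows: active = cell viability under 70% at any tested concentration, a measure not printed in our tables; inactive = the rest.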

The CC50 is the concentration giving 50% cytotoxicity. For the compound `Cc1csc(NC(=O)c2cccnc2)n1`, the CC50 was > 50 µM (inactive).
With `Cc1ccc(NC(=O)[C@@H]2CCCN2S(=O)(=O)c2cccc3cccnc23)c(C)c1` the figure was 38.9 µM; with `Cc1ccc(NC(=O)C2CCCN2Cc2cccc3cccnc23)c(C)c1` (configuration not stated), 13.3 µM; with `CSc1ncccc1C(=O)Nc1nc(C)cs1`, > 50 µM (inactive).
Take `Cc1ccc(NC(=O)[C@H]2CCCN2S(=O)(=O)c2cccc3cccnc23)c(C)c1`: the cytotoxic concentration (CC50) was 38 µM.
With `Cc1ccc(NC(=O)C2CCCN2S(C)(=O)=O)c(C)c1` (configuration not stated), the CC50 was > 50 µM (inactive).
With `Cc1ccc(NC(=O)C2CCCN2C(=O)c2cccc3cccnc23)c(C)c1` (configuration not stated) the figure was > 50 µM (inactive); with `Cc1ccc(NC(=O)C2CCCN2S(=O)(=O)c2cccc3cccnc23)c(C)c1` (configuration not stated), 40.5 µM.
As for `Cc1ccc(NC(=O)C2CCCN2S(=O)(=O)c2cccc3ccccc23)c(C)c1` (configuration not stated), the CC50 is 17.8 µM.
With `Cc1ccc(NC(=O)C2CCCN2C(=O)c2ccccc2)c(C)c1` (configuration not stated) the figure was > 50 µM (inactive); with `O=C(Nc1ccc(C(F)(F)F)cc1[N+](=O)[O-])O[C@H]1[C@H](Cc2ccccc2)NS(=O)(=O)[C@H]2C[C@@H]3C=C[C@]12O3`, 22.1 µM.
On to `Cc1ccc(NC(=O)C2CCCN2S(=O)(=O)c2cccc3cnccc23)c(C)c1` (configuration not stated), for which the CC50 is > 50 µM (inactive).
With `Cc1ccc(NC(=O)CNS(=O)(=O)c2cccc3cccnc23)c(C)c1` the figure was > 50 µM (inactive).
With `Cc1ccc(NC(=O)C(C)NS(=O)(=O)c2cccc3cccnc23)c(C)c1` (configuration not stated), the CC50 was > 50 µM (inactive).
For the compound `Cc1ccc(NC(=O)C2CCCN2S(=O)(=O)c2ccccc2)c(C)c1` (configuration not stated), the CC50 is > 50 µM (inactive).
In the case of `CSc1ncccc1C(=O)Nc1nc(C(C)(C)C)cs1`, the CC50 was 28.7 µM.
With `Cc1ccc(NC(=O)C2CCCN2S(=O)(=O)c2ccc3ncccc3c2)c(C)c1` (configuration not stated) the figure was > 50 µM (inactive).

The values are drawn from PubChem BioAssay AID488976 (Southern Research Specialized Biocontainment Screening …, 2010).
